pIC50: −log10 of the molar value. Activity calls are given as the source filed them. The rule behind the calls is not given here.
Tests used:
Mus musculus = species on record: Mus musculus; experiment: Inhibition of SAG-induced hedgehog pathway in mouse NIH/3T3 cells assessed as inhibition of Smo localization to primary cilia pretreated with SAG for 6 hrs followed by incubating for 24 hrs by confocal laser-scanning microscopy; type: cell-based
Method in brief: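 NIH3T3 cells in DMEM + 10% FBS were seeded at 2×10^4 per well on chamber slides for 24 h. They were stimulated with SAG (200 nM) for 6 h, then exposed to compound for 24 h. Cells were fixed in 4% paraformaldehyde and permeabilized with 0.1% Triton. Acetylated α-tubulin and Smo were immunostained and imaged by confocal microscopy.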

HeLa = experiment: Antiproliferation activity against human HeLa cells assessed as reduction in cell viability incubated for 72 hrs by MTT assay; type: functional, cell-based
Method in brief: (§1)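 MTT assay. Cells were plated overnight and exposed to a range of concentrations for 72 h. MTT was then added for 4 h and absorbance read at 570 nm. Inhibition% = [(control − compound)/(control − blank)] × 100. IC50 was fitted from the curves. Mean ± S.D. of 3–5 separate experiments. RPMI 1640 + 10% FBS; MCF10A in DMEM/F12 with 5% horse serum, EGF, hydrocortisone, insulin and cholera toxin.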

MDA-MB-231 [1] = experiment: Induction of apoptosis in human MDA-MB-231 cells assessed as decrease in Bcl2 protein expression level incubated for 1 hr by Western blot analysis; type: functional, cell-based
MDA-MB-468 [2] = experiment: Induction of apoptosis in human MDA-MB-468 cells assessed as early apoptotic cells at 14 uM incubated for 48 hrs by annexin-V-FITC staining based flow cytometric method (reference value: 2.00 %); type: functional
[3] = Acute toxicity in Kunming mouse assessed as mortality at 4552 mg/kg, ig observed for 14 days relative to control; type: organism-based; conditions: in vivo, po, read-out: Activity
Method in brief: (§2)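 Kunming mice, groups of 5 female and 5 male per dose, dosed once by gavage at graded doses; mortality recorded over 14 days as dead/treated and percent. LD50 derived by improved Karber's method: LD50 = lg^-1[xm − i(ΣP − 0.5)], xm log of maximal dose, i log ratio of neighbouring doses; 95% confidence intervals given.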

[4] = Acute toxicity in Kunming mouse assessed as mortality at 3453 mg/kg, ig observed for 14 days relative to control; type: organism-based; conditions: in vivo, po, read-out: Activity; method in brief: as §2
MDA-MB-468 [5] = experiment: Induction of cell cycle arrest in human MDA-MB-468 cells assessed as cell accumulation at S phase at 14 uM incubated for 48 hrs by propidium iodide staining-based flow cytometric analysis (reference value: 34.20 %); type: functional
Method in brief: (§3)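 Cells were seeded at 1.2×10^5 per well and treated for 48 h (MDA-MB-468: 14, 28, 56 μM). Cells were fixed in 75% ethanol at −20 °C overnight, stained with PI and analysed by flow cytometry. Mean ± S.D. of three independent experiments versus DMSO.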

MDA-MB-468 [6] = experiment: Induction of apoptosis in human MDA-MB-468 cells assessed as early apoptotic cells at 56 uM incubated for 48 hrs by annexin-V-FITC staining based flow cytometric method (reference value: 2.00 %); type: functional
MDA-MB-468 [7] = experiment: Induction of cell cycle arrest in human MDA-MB-468 cells assessed as cell accumulation at G2/M phase incubated for 48 hrs by propidium iodide staining-based flow cytometric analysis; type: functional; method in brief: as §3
MDA-MB-468 [8] = experiment: Induction of apoptosis in human MDA-MB-468 cells assessed as early apoptotic cells at 28 uM incubated for 48 hrs by annexin-V-FITC staining based flow cytometric method (reference value: 2.00 %); type: functional
MDA-MB-231 [9] = experiment: Antiproliferation activity against human MDA-MB-231 cells assessed as reduction in cell viability incubated for 72 hrs measured after 4 hrs by MTT assay; type: functional, cell-based; method in brief: as §1
MDA-MB-468 [10] = experiment: Inhibition of hedgehog pathway in human MDA-MB-468 cells assessed as decrease in Smo protein levels in cilia at 28 uM incubated for 24 hrs by immunostaining based confocal microscopic analysis; type: cell-based
Method in brief: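 MDA-MB-468 cells were treated at 28 μM for 24 h with or without SAG. Cilia were immunostained for acetylated α-tubulin and Smo and imaged by confocal microscopy. Comparisons were made against DMSO and against SAG alone.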

MDA-MB-468 [11] = experiment: Induction of apoptosis in human MDA-MB-468 cells assessed as necrotic cells at 56 uM incubated for 48 hrs by annexin-V-FITC staining based flow cytometric method (reference value: 1.52 %); type: functional
[12] = Acute toxicity in Kunming mouse assessed as mortality at 5226 mg/kg, ig observed for 14 days relative to control; type: organism-based; conditions: in vivo, po, read-out: Activity; method in brief: as §2
MDA-MB-468 [13] = experiment: Induction of apoptosis in human MDA-MB-468 cells assessed as live cells at 56 uM incubated for 48 hrs by annexin-V-FITC staining based flow cytometric method (reference value: 98.5 %); type: functional
MDA-MB-468 [14] = experiment: Induction of apoptosis in human MDA-MB-468 cells assessed as decrease in Bcl2 protein expression level incubated for 1 hr by Western blot analysis; type: functional, cell-based
A549 = experiment: Antiproliferation activity against human A549 cells assessed as reduction in cell viability incubated for 72 hrs by MTT assay; type: functional, cell-based; conditions: A549, 72 h; method in brief: as §1
[15] = Toxicity in BALB/c mouse xenografted with human MDA-MB-468 cells assessed as body weight at 80 to 100 mg/kg, ig measured every day for 21 day; type: organism-based; conditions: in vivo, po, 504 h
Method in brief: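 Female BALB/c nude mice, 6–8 weeks, given 1.0×10^7 MDA-MB-468 cells s.c. in right posterior flank; at 100 mm3 tumours, randomized into groups of five. Daily gavage at 80 or 100 mg/kg in saline with 0.1% Tween 80, or vehicle alone; body weight recorded daily, tumour volume every 2 days; sacrificed day 21.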

MDA-MB-468 [16] = experiment: Induction of apoptosis in human MDA-MB-468 cells assessed as necrotic cells at 28 uM incubated for 48 hrs by annexin-V-FITC staining based flow cytometric method (reference value: 1.52 %); type: functional
MDA-MB-231 [17] = experiment: Induction of apoptosis in human MDA-MB-231 cells assessed as increase in Bax protein expression level incubated for 1 hr by Western blot analysis; type: functional, cell-based
MDA-MB-468 [18] = experiment: Induction of cell cycle arrest in human MDA-MB-468 cells assessed as cell accumulation at S phase at 56 uM incubated for 48 hrs by propidium iodide staining-based flow cytometric analysis (reference value: 34.20 %); type: functional; method in brief: as §3
MDA-MB-468 [19] = experiment: Induction of apoptosis in human MDA-MB-468 cells assessed as live cells at 14 uM incubated for 48 hrs by annexin-V-FITC staining based flow cytometric method (reference value: 98.5 %); type: functional
MDA-MB-468 [20] = experiment: Induction of apoptosis in human MDA-MB-468 cells assessed as live cells at 28 uM incubated for 48 hrs by annexin-V-FITC staining based flow cytometric method (reference value: 98.5 %); type: functional
MCF-10A = experiment: Cytotoxicity against human MCF10A cells assessed as cell viability incubated for 72 hrs measured by MTT assay; type: cell-based; method in brief: as §1
MDA-MB-468 [21] = experiment: Induction of apoptosis in human MDA-MB-468 cells assessed as late apoptotic cells at 14 uM incubated for 48 hrs by annexin-V-FITC staining based flow cytometric method (reference value: 0.99 %); type: functional
MDA-MB-231 [22] = experiment: Induction of apoptosis in human MDA-MB-231 cells assessed as increase in apoptosis incubated for 48 hrs by annexin-V-FITC/PI staining based flow cytometric method; type: functional, cell-based
[23] = Acute toxicity in Kunming mouse assessed as mortality at 3008 mg/kg, ig observed for 14 days relative to control; type: organism-based; conditions: in vivo, po, read-out: Activity; method in brief: as §2

In the case of `O=C(Nc1ccc(Cl)c(-c2nnc3c(Cl)cccn23)c1)c1ccc(Cl)nc1Cl`, the inhibition (Mus musculus) was “Active”, the pIC50 (HeLa) was 4.18 and the Activity (MDA-MB-231 [1]) was “Active”. The Activity (MDA-MB-468 [2]) was 8.63%, the mortality at 336 h [3] was 60% and the mortality at 336 h [4] was 30%. The Activity (MDA-MB-468 [5]) was 45%, the Activity (MDA-MB-468 [6]) was 6.53% and the Activity (MDA-MB-468 [7]) was “Dose-dependent effect”. The Activity (MDA-MB-468 [8]) was 7.71%, the pIC50 (MDA-MB-231 [9]) was 4.53 and the inhibition (MDA-MB-468 [10]) was “Active”. It also gave an Activity (MDA-MB-468 [11]) of 9.06%, a mortality at 336 h [12] of 70% and an Activity (MDA-MB-468 [13]) of 60.3%. For the same molecule, the Activity (MDA-MB-468 [14]) was “Active”, the pIC50 (A549) was 4.19 and the Activity [15] was “Non-Toxic”. The Activity (MDA-MB-468 [16]) was 9.86%, the Activity (MDA-MB-231 [17]) was “Active” and the Activity (MDA-MB-468 [18]) was 44%. The Activity (MDA-MB-468 [19]) was 74.84%, the Activity (MDA-MB-468 [20]) was 67.8% and the pIC50 (MCF-10A) was < 4.00. The Activity (MDA-MB-468 [21]) was 7.15%, the Activity (MDA-MB-231 [22]) was “Dose-dependent effect” and the mortality at 336 h [23] was 10%.

— ChEMBL document CHEMBL4622968, “Discovery of [1,2,4]triazolo[4,3-a]pyridines as potent Smoothened inhibitors targeting the Hedgehog pathway with improved antitumor activity in vivo” (Bioorg Med Chem, 2020)
